{"source": "ChEMBL document CHEMBL2016498", "about": "“Synthesis and antiviral activity of a series of 1'-substituted 4-aza-7,9-dideazaadenosine C-nucleosides” (Bioorg Med Chem Lett, 2012)", "key": {"[1]": {"system": "Hepatitis C virus", "experiment": "Inhibition of Hepatitis C virus genotype 1b NS5B RNA-dependent RNA polymerase using [33P]ATP after 90 mins by phosphoimaging", "set-up": "species or system Hepatitis C virus subtype 1b", "conditions": "1.5 h", "summary_of_the_method": "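Uses recombinant GT1b NS5B in 50 mM Tris–HCl pH 7.5 with 10 mM KCl, 1 mM DTT, 5 mM MgCl2, 0.2 unit/μL RNAsin and 0.01% BSA (final concentrations). 75 nM enzyme is pre-incubated with 4 ng/μL (50 nM) heteropolymer sshRNA template for 5 min at rt. Inhibitor is then added and incubated 5 min at RT.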"}, "[2]": {"system": "Huh-7", "experiment": "(§1) Cytotoxicity against human HuH7 cells by MTS assay", "type": "cell-based", "conditions": "huh-7"}, "[3]": {"system": "Hepatitis C virus", "experiment": "Antiviral activity against Hepatitis C virus genotype 1b infected in human HuH7 cells assessed as inhibition of virus induced cytopathic effect after 24 hrs by MTS assay", "type": "functional, organism-based, Hepacivirus hominis", "conditions": "Huh-7, 24 h"}, "[4]": {"experiment": "Selectivity ratio of CC50 for human HuH7 cells to EC50 for Hepatitis C virus genotype 1b", "type": "ADME, cell-based, Huh-7", "conditions": "read-out: Ratio CC50/EC50", "summary_of_the_method": "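Anti-HCV EC50 was measured in a subgenomic HCV replicon cell assay, and CC50 was measured in the host cells of the same assay. The selectivity index was calculated as CC50/EC50.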"}, "[5]": {"system": "SARS-CoV", "experiment": "Antiviral activity against SARS coronavirus Toronto-2 infected in african green monkey Vero cells assessed as inhibition of virus induced cytopathic effect after 24 hrs by MTS assay", "type": "functional, organism-based", "conditions": "Severe acute respiratory syndrome-related coronavirus, Toronto-2, Vero"}, "[6]": {"experiment": "Antiviral activity against Coxsackievirus A7 infected in human MRC5 cells assessed as inhibition of virus induced cytopathic effect after 24 hrs by MTS assay", "type": "functional, cell-based", "conditions": "Enterovirus A, MRC5, 24 h", "summary_of_the_method": "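Cytoprotection (CPE) assay in MRC-5 cells infected with Coxsackie A strain A7 or A21. MTS dye reduction read out both protection from virus-induced CPE and compound cytotoxicity, giving EC50 and CC50.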"}, "[7]": {"system": "Influenza A virus", "experiment": "Antiviral activity against Influenza A virus H3N2 infected in MDCK cells assessed as inhibition of virus induced cytopathic effect after 24 hrs by MTS assay", "type": "functional, organism-based"}, "[8]": {"system": "MRC5", "experiment": "Cytotoxicity against human MRC5 cells by MTS assay", "type": "cell-based", "summary_of_the_method": "(§2)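 CC50 measured in the uninfected host cells used in each CPE assay. Compound cytotoxicity is read out by MTS dye reduction.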"}, "[9]": {"system": "dengue virus type 2", "experiment": "Antiviral activity against Dengue virus type 2 New Guinea C infected in african green monkey Vero E6 cells assessed as inhibition of virus induced cytopathic effect after 24 hrs by MTS assay", "type": "functional, organism-based"}, "[10]": {"experiment": "as §1", "type": "cell-based, Huh-7", "conditions": "HuH7 cells"}, "[11]": {"system": "Coxsackievirus A21", "experiment": "Antiviral activity against Coxsackievirus A21 infected in human MRC5 cells assessed as inhibition of virus induced cytopathic effect after 24 hrs by MTS assay", "type": "functional, organism-based", "conditions": "Enterovirus C, MRC5, 24 h", "summary_of_the_method": "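EC50 taken from a cytoprotection (CPE) assay. Protection of virus-infected host cells is read out by MTS dye reduction. The Coxsackie A assay uses MRC-5 cells with strain A7 or A21.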"}, "[12]": {"system": "MDCK", "experiment": "Cytotoxicity against dog MDCK cells by MTS assay", "type": "cell-based, Canis lupus familiaris", "summary_of_the_method": "as §2"}, "[13]": {"system": "Vero", "experiment": "Cytotoxicity against african green monkey Vero E6 cells by MTS assay", "type": "cell-based", "conditions": "chlorocebus sabaeus", "summary_of_the_method": "as §2"}, "[14]": {"system": "West Nile virus", "experiment": "Antiviral activity against West nile virus NY99 infected in african green monkey Vero cells assessed as inhibition of virus induced cytopathic effect after 24 hrs by MTS assay", "type": "functional, organism-based", "conditions": "NY-99, Vero"}, "[15]": {"system": "Human respirovirus 3", "experiment": "Antiviral activity against Parainfluenza 3 C 243 infected in african green monkey Vero cells assessed as inhibition of virus induced cytopathic effect after 24 hrs by MTS assay", "type": "functional, organism-based", "conditions": "Human respirovirus 3, C 243, Vero"}, "[16]": {"system": "Vero", "experiment": "Cytotoxicity against african green monkey Vero cells by MTS assay", "type": "cell-based", "conditions": "chlorocebus sabaeus", "summary_of_the_method": "as §2"}, "[17]": {"system": "HeLa", "experiment": "Cytotoxicity against human HeLa cells by MTS assay", "type": "cell-based", "summary_of_the_method": "as §2"}, "[18]": {"system": "Yellow fever virus", "experiment": "Antiviral activity against Yellow fever virus 17D infected in human HeLa cells assessed as inhibition of virus induced cytopathic effect after 24 hrs by MTS assay", "type": "functional, cell-based"}}, "data": [{"smiles": "C=C[C@@]1(c2ccc3c(N)ncnn23)O[C@H](COP(=O)(O)OP(=O)(O)OP(=O)(O)O)[C@@H](O)[C@H]1O", "values": [{"measurement": "IC50", "setting": "[1]", "value": 178, "unit": "µM"}]}, {"smiles": "C#C[C@@]1(c2ccc3c(N)ncnn23)O[C@H](COP(=O)(OCCSC(=O)C(C)(C)C)OCCSC(=O)C(C)(C)C)[C@@H](O)[C@H]1O", "values": [{"measurement": "CC50", "setting": "[2]", "value": 26, "unit": "µM"}, {"measurement": "EC50", "setting": "[3]", "value": 6.01, "unit": "µM"}, {"measurement": "selectivity ratio", "setting": "[4]", "value": "< 10"}]}, {"smiles": "C[C@@]1(c2ccc3c(N)ncnn23)O[C@H](CO)[C@@H](O)[C@H]1O", "values": [{"measurement": "EC50", "setting": "[5]", "value": "> 30", "unit": "µM"}, {"measurement": "EC50", "setting": "[6]", "value": "> 30", "unit": "µM"}, {"measurement": "EC50", "setting": "[7]", "value": "> 30", "unit": "µM"}, {"measurement": "CC50", "setting": "[8]", "value": "> 30", "unit": "µM"}, {"measurement": "EC50", "setting": "[9]", "value": "> 30", "unit": "µM"}, {"measurement": "CC50", "setting": "[10]", "value": "> 45", "unit": "µM"}, {"measurement": "EC50", "setting": "[11]", "value": "> 30", "unit": "µM"}, {"measurement": "CC50", "setting": "[12]", "value": "> 30", "unit": "µM"}, {"measurement": "CC50", "setting": "[13]", "value": "> 30", "unit": "µM"}, {"measurement": "EC50", "setting": "[14]", "value": "> 30", "unit": "µM"}, {"measurement": "EC50", "setting": "[15]", "value": 5.23, "unit": "µM"}, {"measurement": "CC50", "setting": "[16]", "value": "> 30", "unit": "µM"}]}, {"smiles": "N#C[C@@]1(c2ccc3c(N)ncnn23)O[C@H](CO)[C@@H](O)[C@H]1O", "note": "[GS-441524]", "values": [{"measurement": "EC50", "setting": "[5]", "value": 2.24, "unit": "µM"}, {"measurement": "EC50", "setting": "[6]", "value": "> 30", "unit": "µM"}, {"measurement": "CC50", "setting": "[17]", "value": "> 30", "unit": "µM"}, {"measurement": "EC50", "setting": "[7]", "value": 27.9, "unit": "µM"}, {"measurement": "CC50", "setting": "[8]", "value": "> 30", "unit": "µM"}, {"measurement": "EC50", "setting": "[18]", "value": 11, "unit": "µM"}, {"measurement": "EC50", "setting": "[9]", "value": 9.46, "unit": "µM"}, {"measurement": "CC50", "setting": "[10]", "value": "> 89", "unit": "µM"}, {"measurement": "EC50", "setting": "[11]", "value": "> 30", "unit": "µM"}, {"measurement": "CC50", "setting": "[12]", "value": "> 30", "unit": "µM"}, {"measurement": "CC50", "setting": "[13]", "value": "> 30", "unit": "µM"}, {"measurement": "EC50", "setting": "[14]", "value": "> 30", "unit": "µM"}, {"measurement": "EC50", "setting": "[15]", "value": 1.71, "unit": "µM"}, {"measurement": "CC50", "setting": "[16]", "value": "> 30", "unit": "µM"}]}, {"smiles": "C=C[C@@]1(c2ccc3c(N)ncnn23)O[C@H](CO)[C@@H](O)[C@H]1O", "values": [{"measurement": "EC50", "setting": "[5]", "value": 14, "unit": "µM"}, {"measurement": "EC50", "setting": "[6]", "value": "> 30", "unit": "µM"}, {"measurement": "EC50", "setting": "[7]", "value": "> 30", "unit": "µM"}, {"measurement": "CC50", "setting": "[8]", "value": "> 30", "unit": "µM"}, {"measurement": "EC50", "setting": "[9]", "value": "> 30", "unit": "µM"}, {"measurement": "CC50", "setting": "[10]", "value": "> 89", "unit": "µM"}, {"measurement": "EC50", "setting": "[11]", "value": "> 30", "unit": "µM"}, {"measurement": "CC50", "setting": "[12]", "value": "> 30", "unit": "µM"}, {"measurement": "EC50", "setting": "[3]", "value": "> 89", "unit": "µM"}, {"measurement": "CC50", "setting": "[13]", "value": "> 30", "unit": "µM"}, {"measurement": "EC50", "setting": "[14]", "value": "> 30", "unit": "µM"}, {"measurement": "EC50", "setting": "[15]", "value": "> 30", "unit": "µM"}, {"measurement": "CC50", "setting": "[16]", "value": "> 30", "unit": "µM"}]}, {"smiles": "C#C[C@@]1(c2ccc3c(N)ncnn23)O[C@H](CO)[C@@H](O)[C@H]1O", "values": [{"measurement": "EC50", "setting": "[5]", "value": "> 30", "unit": "µM"}, {"measurement": "EC50", "setting": "[6]", "value": "> 30", "unit": "µM"}, {"measurement": "EC50", "setting": "[7]", "value": "> 30", "unit": "µM"}, {"measurement": "CC50", "setting": "[8]", "value": "> 30", "unit": "µM"}, {"measurement": "EC50", "setting": "[9]", "value": "> 30", "unit": "µM"}, {"measurement": "CC50", "setting": "[10]", "value": "> 89", "unit": "µM"}, {"measurement": "EC50", "setting": "[11]", "value": "> 30", "unit": "µM"}, {"measurement": "CC50", "setting": "[12]", "value": "> 30", "unit": "µM"}, {"measurement": "EC50", "setting": "[3]", "value": "> 89", "unit": "µM"}, {"measurement": "CC50", "setting": "[13]", "value": "> 30", "unit": "µM"}, {"measurement": "EC50", "setting": "[14]", "value": "> 30", "unit": "µM"}, {"measurement": "EC50", "setting": "[15]", "value": "> 30", "unit": "µM"}, {"measurement": "CC50", "setting": "[16]", "value": "> 30", "unit": "µM"}]}, {"smiles": "N#C[C@@]1(c2ccc3c(N)ncnn23)O[C@H](COP(=O)(O)OP(=O)(O)OP(=O)(O)O)[C@@H](O)[C@H]1O", "note": "[RDV-TP]", "values": [{"measurement": "IC50", "setting": "[1]", "value": 5.6, "unit": "µM"}]}, {"smiles": "C[C@@]1(c2ccc3c(N)ncnn23)O[C@H](COP(=O)(O)OP(=O)(O)OP(=O)(O)O)[C@@H](O)[C@H]1O", "values": [{"measurement": "IC50", "setting": "[1]", "value": 20, "unit": "µM"}]}, {"smiles": "C=C[C@@]1(c2ccc3c(N)ncnn23)O[C@H](COP(=O)(OCCSC(=O)C(C)(C)C)OCCSC(=O)C(C)(C)C)[C@@H](O)[C@H]1O", "values": [{"measurement": "CC50", "setting": "[2]", "value": 12, "unit": "µM"}, {"measurement": "EC50", "setting": "[3]", "value": 3.43, "unit": "µM"}, {"measurement": "selectivity ratio", "setting": "[4]", "value": "< 10"}]}, {"smiles": "CC(C)(C)C(=O)SCCOP(=O)(OCCSC(=O)C(C)(C)C)OC[C@H]1O[C@@](C#N)(c2ccc3c(N)ncnn23)[C@H](O)[C@@H]1O", "values": [{"measurement": "CC50", "setting": "[2]", "value": 3.2, "unit": "µM"}, {"measurement": "EC50", "setting": "[3]", "value": 0.085, "unit": "µM"}, {"measurement": "selectivity ratio", "setting": "[4]", "value": 40}]}, {"smiles": "C#C[C@@]1(c2ccc3c(N)ncnn23)O[C@H](COP(=O)(O)OP(=O)(O)OP(=O)(O)O)[C@@H](O)[C@H]1O", "values": [{"measurement": "IC50", "setting": "[1]", "value": 232, "unit": "µM"}]}, {"smiles": "CC(C)(C)C(=O)SCCOP(=O)(OCCSC(=O)C(C)(C)C)OC[C@H]1O[C@@](C)(c2ccc3c(N)ncnn23)[C@H](O)[C@@H]1O", "values": [{"measurement": "CC50", "setting": "[2]", "value": 0.73, "unit": "µM"}, {"measurement": "EC50", "setting": "[3]", "value": 0.078, "unit": "µM"}, {"measurement": "selectivity ratio", "setting": "[4]", "value": "< 10"}]}]}
